# The sample as a whole holds a higher share of hits than the screen did.
# HSF1 inh: HSF1 inhibition. activity change, negative = inhibition, % at 7.5 µM (by protocol). 300,000 tested, 0.77% active. NIH3T3-HGL HSE-luciferase, MG132-induced, luminescence 8 h; stronger effect = lower value;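 active = more than half of replicate wells show activity change below -50%, luminescence cut by over half; inconclusive = some wells, but at most half, below -50%; inactive = no replicate well below -50%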;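 note: luciferase reports HSF-1 transcriptional activity via heat shock element; 0% = median of DMSO wells and -100% = zero luminescence signal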
# Lmaj promast: inhibitors of Leishmania major promastigote growth. Leishmania major promastigotes, resazurin fluorescence viability. 200,000 tested, 9% active. inhibition, % at 10 µM; in the data active = inhibition above about 50%;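 note: promastigotes grown with compound for 44 hours at 28 °C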
# Hsp70 activator: transcriptional activators of Hsp70; 200,000 tested, 0.04% active; AID 1203; activation, % at 10 µM; HeLa Hsp70 promoter luciferase reporter, luminescence; scaled: vehicle 0, proteasome-inhibitor control 100%;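 active = activation above the mean across all tested compounds plus 3 SD, cutoff set per campaign, cut at about 5.5% in these data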;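 note: 100% = MG132 at 30 µM as the positive control and 0% = DMSO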
# HSF-1 act: increases HSF-1 driven luciferase reporter signal; NIH3T3-HGL HSF-1 luciferase reporter, MG132, 8 h; 100% = twice DMSO control signal; activation, % at 9 µM; 300,000 tested, 1.7% active;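 active = mean replicate activation of at least 50% with a set share of replicates each reaching 50%; inconclusive = only one of those two conditions met; inactive = mean below 50% and too few replicates reaching it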;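 note: 0% = median of the neutral control wells and 100% = twice that signal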
# T cruzi repl: blocks replication of Trypanosoma cruzi; inhibition, % (test concentration not listed); T. cruzi beta-gal in NIH3T3, luminescence, 90 h; 300,000 tested, 1.4% active; AID 1885;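 active = mean inhibition across valid replicates above about 55%, limit read from the data; inconclusive = mean below that limit but half or more replicates reach it; inactive = mean below it, under half of replicates reach it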;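 note: signal also drops with host cell toxicity which is not excluded here; 0% = plate median of DMSO wells and 100% = zero luminescence signal; higher percent means less beta-gal luminescence so fewer parasites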
#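 Test system: β-gal T. cruzi (Tulahuen C4) inside NIH/3T3 cells / Quantity: 5,000 cells/well / Measured by: luminescence from GalScreen with 0.05% NP40, read after 60 min / Medium: DMEM plus 2% FBS / Measure: parasite load inhibition, % / Reagent: Tulahuen C4 trypomastigotes, 5000/well / Schedule: co-culture of at least 90 h after 3 h attachment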
# Active calls of the source: *; ? = inconclusive; · = no result given.
SMILES,HSF1 inh,Lmaj promast,Hsp70 activator,HSF-1 act,T cruzi repl
O=C(CSc1nc2cc(Cl)ccc2o1)c1cccs1,17,57*,0,26,13
COc1cc(C(=S)N2CCN(C(c3ccccc3)c3ccccc3)CC2)cc(OC)c1O,0,·,·,-19,-4
Cc1oc(-c2ccc3c(c2)OCCO3)cc1C(=O)O,-72*,-6,0,-73,-4
COc1cc(-c2cc(C(=O)Nc3ccccc3N3CCOCC3)c3ccccc3n2)cc(OC)c1OC,-22,61*,0,-17,42
CCOC(=O)c1ccc2c(c1)n(CC)c(/C=C/Nc1ccccc1)[n+]2CC,-3,25,0,5,-48
COC(=O)c1c(C)[nH]c(O)c1C=Nc1ccc(Oc2ccccc2)cc1,-5,-3,0,5,-28
CCOC(=O)C1=C(C)NC(=O)NC1c1ccc(N2CCC(c3ccccc3)=N2)cc1 (stereo not given),27,14,0,67*,45
Cc1nnc(SCC(=O)Nc2cccnc2Cl)s1,-28,·,·,-47,-19
CN1CCN(Cc2c(O)ccc3c(-c4ccccc4)cc(=O)oc23)CC1,1,80*,0,11,23
COc1ccc(/C=C/C(=O)NCC(=O)N/N=C(/CCC(=O)O)c2ccccc2)cc1,-7,·,·,-15,-8
Cc1cccc(NC(=O)COc2ccc(-c3nn(C)c(=O)c4ccccc34)cc2)c1,5,·,·,5,8
CC(=O)NC(c1cccc([N+](=O)[O-])c1)c1ccc2cccnc2c1O (stereo not given),-11,·,·,-6,52
COc1ccc(-c2oc3ncn(CCN4CCOCC4)c(=N)c3c2-c2ccc(OC)cc2)cc1,-6,55*,0,1,45
CSc1ccccc1OCc1cc(C(=O)N2CCC[C@H]2C(N)=O)no1,-13,·,·,-8,7
CCc1nnc(NC(=O)c2ccc3ccccc3n2)s1,11,56*,0,27,-9
COCCN(CCOC)C(=O)c1cc2sc3ccccc3c2s1,3,-2,0,13,16
Cc1nn(CC(=O)N/N=C/c2cccs2)c(C)c1[N+](=O)[O-],-6,·,·,5,-15
O=C(N/N=C/c1cccnc1)c1cccc(Cl)c1,1,·,·,3,-11
Cc1ccc(C)c(S(=O)(=O)N(C(=O)c2ccncc2)c2ccc(OC(=O)c3ccncc3)cc2)c1,4,5,0,-11,6
C(=N\Nc1nc(-c2ccccc2)cs1)/c1cccnc1,2,91*,0,23,20
CN1CCN(c2cc3c(c4c2[nH]c2ccccc24)C(=O)CC(C)(C)C3)CC1,7,95*,0,13,45
O=C(COc1ccc2c3c(c(=O)oc2c1)CCC3)NCCCN1CCCC1=O,-1,·,·,8,-1
CCOc1ccc(CCNC(=O)COC(=O)c2nccnc2N)cc1OCC,-3,·,·,7,-10
CC(=O)NC(Cc1ccc(F)cc1)C(=O)NC1CCN(c2ncccc2[N+](=O)[O-])CC1 (stereo not given),2,-3,0,13,11
COc1ccc(N(C(=O)c2cnccn2)C(C(=O)NC2CCCCC2)c2ccccc2)cc1 (stereo not given),0,·,·,46,0
SMILES,HSF1 inh,Lmaj promast,Hsp70 activator,HSF-1 act,T cruzi repl
Cc1onc(-c2ccccc2)c1C(=O)OCC(=O)NC(=O)c1ccccc1,-3,·,·,14,-7
O=C(c1ccc2c(Cl)c3c(nc2c1)CCCC3)N1CCN(c2ccc(F)cc2)CC1,56,-4,0,72*,-27
C=CCc1ccccc1OCC(O)CN1CCN(CCN2C(=O)c3cccc4cccc(c34)C2=O)CC1 (stereo not given),44,100*,0,61*,44
COc1ccc(NC(=O)C(=O)NCCC2CCCCN2S(=O)(=O)c2ccc(F)cc2)cc1 (stereo not given),-2,·,·,-1,13
O=C(Nc1ccc2c(c1)CCC2)Nc1ccc(F)cc1F,19,·,·,37,-2
COc1ccc(NS(=O)(=O)c2cccc(C(=O)N/N=C(\C)c3ccncc3)c2)cc1,-5,59*,0,0,-9
Cc1cccc(OC2CCN(Cc3c(C(=O)N4CCCC4)nc4ccccn34)CC2)c1,-3,99*,0,6,7
COc1ccc(NC(=O)c2ccc3nc(C)sc3c2)cc1,-44,·,·,-50,-4
CC[n+]1ccc(/C=C/c2ccc(N(C)C)cc2)c2ccccc21,·,100*,0,·,·
Cc1ccc(NC(=S)NC(=O)C2CCC2)cc1C,-59*,·,·,-64,-1
CCn1c(=O)c(C(=O)NNS(=O)(=O)c2ccc(C)cc2)c(O)c2ccccc21,2,59*,0,20,-12
COC(=O)C1=C(C)N(c2ccc(C(=O)OC)cc2)C(=O)C1,-1,24,0,-8,-12
CCOC(=O)c1cc(-c2ccccc2)sc1NC(=O)CN1C(=O)NC(CC)(c2ccccc2)C1=O (stereo not given),-2,51*,0,5,66*
COc1cccc(-c2nnc(NC(=O)c3ccc(Cl)s3)o2)c1,-6,55*,0,5,34
O=C(CCNS(=O)(=O)c1ccc(Br)s1)Nc1ccc(Cl)cc1,7,81*,-1,9,58*
Cc1ccc(Oc2nc(CN3CCOCC3)nc3sc4c(c23)CCC(C)C4)cc1 (stereo not given),-5,76*,0,2,9
Cc1ccc(CN2CCN(/N=C/c3ccc(C)s3)CC2)cc1,0,68*,0,18,-10
COc1ccc2cc(C#N)c(N3CCN(C(=O)c4ccccc4C)CC3)nc2c1,19,15,0,29,23
CCOC(=O)c1[nH]c2cc(OC)c(OC)cc2c1NC(=O)CN(C)C1CCCCC1,-3,61*,0,-10,20
O=C(COc1ccc(-c2ccccc2)cc1)N/N=C/c1cc(O)ccc1Br,1,70*,0,6,-25
CC(C)Oc1ccc(CNC(=S)N/N=C/c2ccc([N+](=O)[O-])cc2)cc1,-67*,38,0,-74,48
N#Cc1c(Nc2cccc(F)c2)sc2c(O)cc(=O)[nH]c12,0,2,0,-2,0
COc1cc(CN2CCN(C(c3ccccc3)c3ccccc3)CC2)cc(OC)c1OC,-11,·,·,-3,0
CSCCC(NC(=O)c1ccccc1)C(=O)O (stereo not given),1,-3,0,-12,-2
Cc1ccc(C(C(=O)NC2CCCCC2)N(C(=O)Cc2c[nH]c3ccccc23)c2ccccc2)o1 (stereo not given),32,18,0,58*,56*
Cc1ccc(F)cc1NC(=O)CN1C(=O)NC2(CCCc3ccccc32)C1=O (stereo not given),-8,·,·,-12,-1
